# A selection: hits, their analogues and other compounds. The true share with any hit is near 3.8%.
# KCNK9 block = blocks the human KCNK9 two-pore domain potassium channel; 310,000 tested, 1.2% active; HEK293 KCNK9, FluxOR thallium flux fluorescence; hits give low values; B-score at 10 µM; Q9NPC2;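 active = ratio B-score over 3 SD below the library mean, with starting fluorescence within 5 SD of its mean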;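 also: negative B-score means less thallium flux so channel inhibition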
# hERG rescue = compounds protecting human hERG from proarrhythmic drug block; Q12809; CHO-hERG, FluxOR thallium flux, dofetilide IC70 present; activation (rescue from dofetilide block), less the hit threshold, % at 10 µM; 310,000 tested, 0.51% active; AID 1511;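 active = activation above the mean of controls blocked by dofetilide plus 5 SD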;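 also: thallium influx through hERG after potassium depolarization seen as dye fluorescence rise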
# Kir21 inh = blocks the mouse Kir2.1 inward-rectifier potassium channel. AID 1672. HEK293-Kir2.1, FluxOR thallium flux fluorescence; hits give low values. P35561. B-score at 10 µM. 310,000 tested, 0.85% active;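 active = fluorescence ratio B-score at or below minus 3 SD of library scores, with starting-brightness B-score within 2 SD, cut at about -4.2 in these data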;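 also: channel flux triggered by added potassium and thallium sulfate stimulus; B-score of peak minus minimum fluorescence over baseline after thallium stimulus; more negative B-score means stronger Kir2.1 block with less thallium influx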
# KCNQ1 block = human KCNQ1 channel inhibition | B-score at 10 µM | P51787 | CHO-K1 KCNQ1, FluxOR thallium flux fluorescence; hits give high values | 310,000 tested, 1.3% active | AID 2642;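 active = compounds whose thallium flux B-score, printed positive for inhibition, exceeds three library SD while starting fluorescence stays within three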;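 also: channel opened by potassium depolarization with thallium stimulus after 20 min compound exposure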
# Target sequence (P51787 whole entry, looked up): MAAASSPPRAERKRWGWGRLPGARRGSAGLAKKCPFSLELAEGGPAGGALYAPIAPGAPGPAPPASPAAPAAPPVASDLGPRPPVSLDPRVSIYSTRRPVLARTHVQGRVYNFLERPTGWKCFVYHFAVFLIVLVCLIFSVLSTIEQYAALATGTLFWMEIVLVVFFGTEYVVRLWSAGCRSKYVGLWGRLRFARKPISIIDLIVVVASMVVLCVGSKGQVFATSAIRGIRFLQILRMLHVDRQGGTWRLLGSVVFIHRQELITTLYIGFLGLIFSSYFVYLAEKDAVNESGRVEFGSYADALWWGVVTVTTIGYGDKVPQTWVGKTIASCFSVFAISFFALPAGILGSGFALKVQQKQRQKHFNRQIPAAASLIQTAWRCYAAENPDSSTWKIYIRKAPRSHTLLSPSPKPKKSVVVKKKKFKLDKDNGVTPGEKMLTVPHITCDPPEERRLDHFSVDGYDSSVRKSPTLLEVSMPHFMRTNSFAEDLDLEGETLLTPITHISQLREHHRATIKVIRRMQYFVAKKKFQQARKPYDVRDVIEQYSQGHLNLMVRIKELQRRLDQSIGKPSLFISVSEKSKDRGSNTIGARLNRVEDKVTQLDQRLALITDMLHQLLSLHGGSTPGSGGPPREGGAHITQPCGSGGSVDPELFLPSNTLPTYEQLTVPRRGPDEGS
# KCNQ1 act = human KCNQ1 channel potentiation or activation; P51787; CHO-K1 KCNQ1, thallium flux FluxOR fluorescence; hits give high values; B-score at 10 µM; 310,000 tested, 0.35% active;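 active = fluorescence ratio B-score, a plate-corrected score, at least three library SD, with initial intensity B-score within 5 SD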
#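 Assay system: CHO-K1 cells stably expressing KCNQ1; Medium: assay buffer with matched DMSO; Also added: K+/Tl+ depolarizing stimulus; Dosing: single dose; Timing: dye 90 min, compound 20 min, room temperature; Measured by: kinetic FluxOR thallium fluorescence, 10-s 1-Hz baseline, 110-s post-stimulus read; Read-out: peak-minus-minimum fluorescence over initial fluorescence, negative-control normalized, B-scored.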
# KCNK3 block = human KCNK3 channel inhibition, primary screen. O14649. CHO-KCNK3 thallium flux, FluxOR fluorescence; hits give low values. B-score at 10 µM. 340,000 tested, 0.84% active;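 active = B-score under library mean minus 4 SD, starting fluorescence ratio at most library mean plus 5 SD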;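 also: more negative B-score means stronger inhibition of thallium flux through KCNK3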
# Numbers stand for hits; - = inactive; . = not tested or not shown.
SMILES,KCNK9 block,hERG rescue,Kir21 inh,KCNQ1 block,KCNQ1 act,KCNK3 block
CCCn1c(N)c(C(=O)CSc2nc(N)cc(=O)[nH]2)c(=O)n(C)c1=O,.,.,.,.,.,-
CCOC(=O)c1c(C)oc2ccc(OCC(N)=O)cc12,-,-,-,-,-,-
CCCCOc1ccc(Br)cc1/C(C)=N/NC1=NCCN1,-,-,-8.1,-,-,-
CCNS(=O)(=O)c1ccc(CCC(=O)N2CCN(C(=O)OCC)CC2)cc1,-,-,-,-,-,-
O=C(Nc1cccc(Cl)c1)N1CCN2C(=O)c3ccccc3C12c1ccccc1 (configuration not stated),-,-,-,11,-,-
C=CCn1c(SCC(=O)NCC2CCCO2)nnc1-c1ccncc1 (configuration not stated),.,.,.,.,.,-
COc1ccc(C2c3ccc4ccccc4c3Oc3ncn(CCCO)c(=N)c32)cc1 (configuration not stated),-,-,-,-,-,-
Cc1ccc(S(=O)(=O)NCCNc2ccccc2[N+](=O)[O-])cc1,-,-,-4.3,-,-,-
COc1cccc(C(=O)COC(=O)COc2c(C)cc(C)cc2C)c1,.,.,.,.,.,-
CN(CC(=O)Nc1ccc(F)cc1)C(=O)c1cn(-c2ccccc2)nc1-c1cccs1,.,.,.,.,.,-
Cc1ccc(NC(=O)CSCC(=O)Nc2cccc3ncccc23)cc1,-,-,-,-,-,-
O=C(NC1CC1)C1CCC(=O)N1C1CCCC1 (configuration not stated),-,5.2,-,-,-,-
O=C1c2ccccc2NC(c2ccc(Br)s2)N1O (configuration not stated),-,21,-,-,22,-
O=C(c1ccc(-c2cccc([N+](=O)[O-])c2)o1)N1CCN(c2ccc([N+](=O)[O-])cc2)CC1,.,.,.,.,.,-
O=[N+]([O-])c1cccc(-c2nc(-c3ccccc3)c(-c3cccs3)[nH]2)c1,-,-,-,-,-,-
O=[N+]([O-])c1ccc2nc(NS(=O)(=O)c3ccccc3[N+](=O)[O-])sc2c1,-,-,-,-,-,-
Cc1ccc(C2CC(c3ccc(Cl)cc3)=NNC2=O)cc1 (configuration not stated),-,-,-,-,-,-
CSc1ccc(CN2CCC(Oc3ccc(C(=O)N4CCCC4)cc3)CC2)cc1,-,-,-4.4,-,-,-
COCCCN(C(=O)CSc1nc2ccccc2c(=O)n1C)c1c(N)n(Cc2ccccc2)c(=O)[nH]c1=O,.,.,.,.,.,-
Cc1ccsc1/C=N/NC(=O)c1ccccn1,-,4.7,-,-,-,-
COc1cccc(CC2(CO)CCCN(Cc3cn(C)c4ccccc34)C2)c1 (configuration not stated),-,-,-4.3,-,-,-
CCOc1ccc(S(=O)(=O)Oc2ccc3ccccc3c2)cc1,-,-,-,6,-,-
CCCc1cc(-c2nc(N)ncc2-c2csc(C)n2)c(O)cc1OC,-,-,-6.39,-,-,-
COc1ccc([N+](=O)[O-])cc1-c1[nH]c(-c2ccc(C(=O)O)cc2)nc1-c1ccccc1,-,-,-,-,-,-
Cc1ccc(C(C)C)c(OCc2n[nH]c(=S)o2)c1,-,-,-,-,8,-
SMILES,KCNK9 block,hERG rescue,Kir21 inh,KCNQ1 block,KCNQ1 act,KCNK3 block
Cc1nc(NC(=O)c2ccccc2)sc1-c1csc(Nc2cccc(F)c2)n1,-,-,-,-,-,.
Cc1nn(-c2ccccc2)c2nc(C(Cl)(Cl)Cl)[nH]c(=O)c12,-,-,-,-,12,-
CC(=O)OCC(=O)[C@@]1(OC(C)=O)[C@@H](C)C[C@H]2[C@@H]3C[C@H](F)C4=CC(=O)C=C[C@]4(C)[C@@]3(F)[C@@H](O)C[C@@]21C,-,-,-,-,29,-
Cc1ccc(C(=O)N[C@@H](C)CN2C3=NC[C@H](C(C)C)N3C[C@H]2Cc2ccc(O)cc2)cc1Br,-,-,-,-,-,-
CCCCn1c(NC(=O)c2ccc(F)cc2)c(C#N)c2nc3ccccc3nc21,-,-,-,6,-,.
COc1ccc(/C=C/C(=O)Nc2ccccc2C(=O)O)cc1,-,31.6,-,-,-,-
CC(=O)c1cccc(N=Nc2c(-c3ccccc3)[nH]n(-c3ccccc3)c2=O)c1,-,-,-,-,-,-
CC(C)Sc1nc(C(F)(F)F)cc(=O)n1-c1ccccc1,-,-,-4.4,-,-,-
Cc1ccc(C23CCC(=O)N2C(C(=O)O)CS3)c(C)c1 (configuration not stated),-,-,-,-,-,-
CCOC(=O)N1CCN(C(=O)COC(=O)c2cc(Cl)c(O)c(Cl)c2)CC1,-,8.1,-,-,-,-
O=C(COC(=O)/C=C/c1cccs1)Nc1cccc(S(=O)(=O)N2CCCC2)c1,-,-,-,-,-,-
CCCCOc1ccc(C(=O)NCC(=O)N2CC=C(c3ccccc3)CC2)cc1,-,-,-,-,-,-
COc1ccc(OC)c(S(=O)(=O)Nc2cc(OC)c(Cl)cc2OC)c1,-,-,-5.6,-,-,-
CCCC(=O)OCC1CN(Cc2ccco2)S(=O)(=O)c2c(F)cccc2O1 (configuration not stated),.,.,.,.,.,-
N#Cc1c(/N=C/c2cccs2)sc2c1CCCCC2,-,-,-,6,-,-
CN(c1ccccc1)c1ccc(/C=C/[N+](=O)[O-])cc1,-,-,-11,-,-,-
O=C(c1ccc(Cl)c(S(=O)(=O)N2CCCCCC2)c1)N1CCCCC1,-,-,-,-,-,-
C/C(=N\NC(=O)c1c(Cl)c(C)nn1C)c1cccc(NC(=O)C2CCCC2)c1,-,-,-,-,-,-
CC(C)C(=O)N1CCN(c2ccccc2NC(=S)NC(=O)c2ccco2)CC1,-,-,-,-,-,-
C/C(=N\N=C(c1ccccc1)c1ccccc1)c1ccco1,-,-,-,7,-,-
Cn1c(=O)c2c(nc(N3CCc4ccccc4C3)n2Cc2ccc(Br)cc2)n(C)c1=O,-7,-,-,-,-,-
COc1ccc(C)cc1NC(=O)C(=O)NNC(=O)c1ccco1,-,34,-,-,29,-
O=C(O)c1ccc(COc2ccc(Cl)cc2)o1,-,-,-,-,-,-
CCCn1c(COc2ccccc2OC)nc2ccccc21,-,-,-4.3,-,-,-
O=C(NC(=S)N1CCN(c2ccc(C(F)(F)F)cc2[N+](=O)[O-])CC1)c1cccs1,-,-,-,-,10,-
COc1ccc(CCNC(=O)CN2C(=O)C(=O)N(C3CCCC3)C2=O)cc1OC,.,.,.,.,.,-
CC(=O)C1=C(c2cccc([N+](=O)[O-])c2)N(C(C)=O)n2c(C)nnc2S1,-,-,-,7,-,-
Cn1c2ccccc2c(=O)c2c(=O)n(-c3ccc(F)cc3)c(-c3cccs3)nc21,-,-,-,-,-,-
COc1cc(/C=C2\C(=N)N3N=C(S(C)(=O)=O)SC3=NC2=O)ccc1OCCOc1ccccc1C,-,-,-,6,-,-
O=C(O)C1CCC(C(=O)O)SS1 (configuration not stated),.,.,.,.,.,-

# Compound activity: PubChem BioAssay, Johns Hopkins Ion Channel Center
